Experimental data reported in ChEMBL document CHEMBL4813970, “Design, synthesis and evaluation of novel dimethylamino chalcone-O-alkylamines derivatives as potential multifunctional agents against Alzheimer's disease” (Eur J Med Chem, 2021).
Calls of active or inactive are those of the source. The rule behind the calls is not given here.

Columns and labels:
[1] = tested on: PC-12; assay: Neuroprotective activity against H2O2-induced cytotoxicity in rat PC12 cells assessed as increase in cell viability by LDH assay; assay type: functional, cell-based
Outline: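 PC12 cells exposed to H2O2, with or without compound. Membrane damage read as LDH release into the supernatant. Trolox is the reference.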

[2] = Antioxidant activity of compound assessed as trolox equivalent antioxidant capacity by ORAC-FL assay; assay type: functional
[3] = Acute toxicity in KM mouse assessed as mortality upto 1000 mg/kg,po administered as single dose measured for 14 days; assay type: organism-based; settings: in vivo, 336 h, time 14 day
[4] = target: T1, Amyloid-beta precursor protein (Homo sapiens, UniProt P05067); assay: Inhibition of Cu2+ induced amyloid beta (1 to 42 residues) (unknown origin) aggregation at 25 uM by thioflavin-T fluorescence method relative to control
[5] = target: T2, Acetylcholinesterase (Electrophorus electricus, UniProt O42275); assay: Inhibition of electric eel AChE using acetylthiocholine iodide as substrate by Ellman's method
[6] = tested on: PC-12; assay: Neuroprotective activity against H2O2-induced cytotoxicity in rat PC12 cells assessed as increase in cell viability at 1 uM by MTT assay; assay type: functional
Outline: (§1)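 PC12 cells exposed to 100 μM H2O2, with or without compound. Viability read by MTT reduction relative to control. Trolox 100 μM is the reference.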

[7] = Metal chelating activity assessed as compound-Cu2+ complex formation by measuring maximum absorption wavelength shifted from 444 nm to 460 nm by UV-Visible spectrophotometry
Outline: (§2)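 UV-vis spectra recorded from 200 to 600 nm on a multimode reader. Metals tested as CuCl2, FeSO4, ZnCl2 and AlCl3.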

[8] = target: T1, Amyloid-beta precursor protein; assay: Inhibition of self-induced amyloid beta (1 to 42) (unknown origin) aggregation by T-fluorescence assay relative to control; settings: read-out: IC50
Outline: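 IC50 by ThT fluorescence (excitation 446 nm, emission 490 nm). Computed only where inhibition of self-induced Aβ1-42 aggregation at 25 μM exceeded 90%. Triplicate; mean of three independent experiments.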

[9] = Metal chelating activity assessed as compound Fe2+ complex formation by UV-Visible spectrophotometry; outline: as §2
[10] = target: T3, Acetylcholinesterase (Rattus norvegicus, UniProt P37136); assay: Inhibition of rat cortex homogenate acetylcholinesterase by Ellman's method
T3 sequence (P37136 whole entry): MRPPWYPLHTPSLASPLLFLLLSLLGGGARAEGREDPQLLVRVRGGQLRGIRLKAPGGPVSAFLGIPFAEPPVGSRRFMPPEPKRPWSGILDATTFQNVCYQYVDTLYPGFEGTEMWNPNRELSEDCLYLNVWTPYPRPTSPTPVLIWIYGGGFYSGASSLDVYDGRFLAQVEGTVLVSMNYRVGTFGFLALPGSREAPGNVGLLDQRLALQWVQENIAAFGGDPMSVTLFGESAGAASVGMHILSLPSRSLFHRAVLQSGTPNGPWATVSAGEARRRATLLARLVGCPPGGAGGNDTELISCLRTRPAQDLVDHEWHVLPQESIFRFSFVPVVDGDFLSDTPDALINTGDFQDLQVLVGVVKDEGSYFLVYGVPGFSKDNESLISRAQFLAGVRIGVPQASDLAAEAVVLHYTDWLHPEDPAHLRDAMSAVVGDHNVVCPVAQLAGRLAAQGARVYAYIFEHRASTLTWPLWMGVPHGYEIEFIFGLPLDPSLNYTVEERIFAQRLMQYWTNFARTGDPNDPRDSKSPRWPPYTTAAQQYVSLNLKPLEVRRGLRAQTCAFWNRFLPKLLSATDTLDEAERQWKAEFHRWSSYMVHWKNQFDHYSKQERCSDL

[11] = target: T1, Amyloid-beta precursor protein; assay: Disaggregation of Cu2+ induced amyloid beta (1 to 42 residues) (unknown origin) aggregation at 25 uM by thioflavin-T fluorescence method relative to control
[12] = target: T1, Amyloid-beta precursor protein; assay: Inhibition of self-induced amyloid beta (1 to 42) (unknown origin) assessed as reduction in fibril formation incubated for 24 hrs by transmission electron microscopy
Outline: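 Aβ1-42 at 25 μM incubated 24 h with or without compound at 25 μM. Samples imaged by transmission electron microscopy.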

[13] = target: Butyrylcholinesterase (Rattus norvegicus, UniProt Q9JKC1); assay: Inhibition of rat serum BuChE by Ellman's method
[14] = tested on: Mus musculus; assay: Antialzheimer activity in scopolamine-induced po dosed KM mouse model of memory impairment assessed as increase in latency time treated for 7 days followed by training trial at 1 hr post dose and subsequent scopolamine challenge at 30 mins post training trial and measured post last dose by step-down passive avoidance test; assay type: functional, organism-based; settings: dose 2.3-20.4 mg/kg, time 7.0 day
Outline: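 Mice orally dosed at 2.3, 6.8 and 20.4 mg/kg, with donepezil 5.0 mg/kg p.o. as positive control, 1 h before training trial. Scopolamine 3 mg/kg i.p. given 30 min later. Training trial uses a 0.5 mA, 2 s foot shock on stepping down from the block. Step-down latency is measured as the test trial 24 h after training. n = 10 per group.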

[15] = target: T1, Amyloid-beta precursor protein; assay: Disaggregation of self-induced amyloid beta (1 to 42) (unknown origin) at 25 uM measured by Thioflavin T based fluorometric assay relative to control
[16] = species: Homo sapiens; assay: Selectivity index, ratio of IC50 for recombinant human MAO-A to IC50 for recombinant human MAO-B
Outline: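 Selectivity index taken as IC50(hMAO-A)/IC50(hMAO-B). IC50 values are mean ± SEM from three experiments.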

[17] = tested on: PC-12; assay: Neuroprotective activity against H2O2-induced cytotoxicity in rat PC12 cells assessed as increase in cell viability at 10 uM by MTT assay; assay type: functional; outline: as §1
[18] = Metal chelating activity assessed as compound Zn2+ complex formation by UV-Visible spectrophotometry; outline: as §2
[19] = tested on: PC-12; assay: Neuroprotective activity against H2O2-induced cytotoxicity in rat PC12 cells assessed as increase in cell viability by MTT assay; assay type: functional, cell-based; outline: as §1
[20] = target: T2, Acetylcholinesterase; assay: Mixed type inhibition of electric eel AChE by reciprocal Lineweaver-Burk plot analysis
[21] = target: T4, Amine oxidase [flavin-containing] B (Homo sapiens, UniProt P27338); assay: Inhibition of human recombinant MAO-B by multimode plate reader assay
T4 sequence (P27338 whole entry): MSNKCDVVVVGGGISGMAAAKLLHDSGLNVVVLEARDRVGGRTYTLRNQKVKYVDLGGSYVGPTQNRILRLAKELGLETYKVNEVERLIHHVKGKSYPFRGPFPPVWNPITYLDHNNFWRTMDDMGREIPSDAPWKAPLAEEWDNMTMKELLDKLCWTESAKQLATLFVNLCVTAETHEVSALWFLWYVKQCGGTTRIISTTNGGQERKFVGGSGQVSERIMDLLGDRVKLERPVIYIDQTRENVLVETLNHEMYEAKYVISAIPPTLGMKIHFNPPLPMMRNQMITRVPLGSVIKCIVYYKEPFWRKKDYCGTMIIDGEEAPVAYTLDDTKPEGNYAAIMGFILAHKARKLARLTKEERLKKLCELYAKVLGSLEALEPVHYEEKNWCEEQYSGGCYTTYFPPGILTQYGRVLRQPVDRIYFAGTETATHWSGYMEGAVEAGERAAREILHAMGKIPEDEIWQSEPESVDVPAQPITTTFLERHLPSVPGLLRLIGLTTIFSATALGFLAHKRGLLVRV

T1 sequence (P05067 whole entry, the tested form may be a part): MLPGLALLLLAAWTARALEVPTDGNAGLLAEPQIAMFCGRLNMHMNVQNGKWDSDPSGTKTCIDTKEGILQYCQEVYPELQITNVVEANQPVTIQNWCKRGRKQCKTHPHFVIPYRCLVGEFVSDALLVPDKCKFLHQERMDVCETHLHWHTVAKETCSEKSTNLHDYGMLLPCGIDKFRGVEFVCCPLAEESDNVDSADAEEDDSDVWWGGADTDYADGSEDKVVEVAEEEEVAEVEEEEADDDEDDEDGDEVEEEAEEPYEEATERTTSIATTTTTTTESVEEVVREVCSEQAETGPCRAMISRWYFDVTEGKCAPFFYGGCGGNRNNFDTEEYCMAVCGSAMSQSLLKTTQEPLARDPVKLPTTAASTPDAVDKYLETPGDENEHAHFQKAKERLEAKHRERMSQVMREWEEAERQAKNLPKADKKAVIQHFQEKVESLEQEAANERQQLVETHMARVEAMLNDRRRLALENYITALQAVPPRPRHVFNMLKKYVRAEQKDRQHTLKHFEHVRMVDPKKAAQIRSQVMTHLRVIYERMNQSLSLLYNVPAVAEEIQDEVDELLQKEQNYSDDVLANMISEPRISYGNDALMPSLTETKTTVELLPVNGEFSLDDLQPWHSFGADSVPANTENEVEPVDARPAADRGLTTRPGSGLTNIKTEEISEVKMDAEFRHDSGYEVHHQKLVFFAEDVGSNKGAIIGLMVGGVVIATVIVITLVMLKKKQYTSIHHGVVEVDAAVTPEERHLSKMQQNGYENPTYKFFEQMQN
T2 sequence (O42275 whole entry): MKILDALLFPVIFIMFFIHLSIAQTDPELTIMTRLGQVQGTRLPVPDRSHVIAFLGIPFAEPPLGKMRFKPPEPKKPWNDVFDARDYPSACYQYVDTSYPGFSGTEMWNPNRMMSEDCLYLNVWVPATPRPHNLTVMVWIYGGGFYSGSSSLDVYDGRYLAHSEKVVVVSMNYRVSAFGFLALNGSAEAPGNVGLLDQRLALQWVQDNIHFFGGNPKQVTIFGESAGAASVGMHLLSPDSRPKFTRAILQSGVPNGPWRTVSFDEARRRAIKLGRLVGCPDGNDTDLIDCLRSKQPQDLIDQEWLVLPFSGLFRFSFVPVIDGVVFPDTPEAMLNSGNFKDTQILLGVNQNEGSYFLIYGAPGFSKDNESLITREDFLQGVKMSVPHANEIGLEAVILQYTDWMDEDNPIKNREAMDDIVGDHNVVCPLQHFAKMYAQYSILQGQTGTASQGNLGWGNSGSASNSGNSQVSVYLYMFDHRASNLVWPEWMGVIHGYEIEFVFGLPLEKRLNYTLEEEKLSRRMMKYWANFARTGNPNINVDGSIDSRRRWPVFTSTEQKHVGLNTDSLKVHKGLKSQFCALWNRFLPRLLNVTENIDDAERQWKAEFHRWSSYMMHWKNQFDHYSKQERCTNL
Chain of Butyrylcholinesterase (Q9JKC1 whole entry): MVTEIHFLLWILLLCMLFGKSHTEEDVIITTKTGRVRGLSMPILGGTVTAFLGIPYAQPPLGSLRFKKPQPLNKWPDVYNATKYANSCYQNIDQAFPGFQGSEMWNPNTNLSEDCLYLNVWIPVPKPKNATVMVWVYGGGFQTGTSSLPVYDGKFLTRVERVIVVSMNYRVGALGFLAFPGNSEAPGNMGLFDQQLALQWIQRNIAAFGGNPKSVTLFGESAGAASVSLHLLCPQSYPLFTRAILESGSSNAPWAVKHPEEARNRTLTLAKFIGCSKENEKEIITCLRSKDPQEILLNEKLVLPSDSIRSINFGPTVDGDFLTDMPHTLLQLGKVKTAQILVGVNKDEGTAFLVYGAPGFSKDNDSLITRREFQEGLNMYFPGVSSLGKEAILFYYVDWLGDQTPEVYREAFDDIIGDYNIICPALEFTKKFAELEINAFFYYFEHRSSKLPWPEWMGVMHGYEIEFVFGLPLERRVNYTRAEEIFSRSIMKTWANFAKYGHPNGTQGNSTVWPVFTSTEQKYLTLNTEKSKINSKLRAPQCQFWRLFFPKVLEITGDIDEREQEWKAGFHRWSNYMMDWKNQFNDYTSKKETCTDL

For `CCN(CCCCOc1ccc(C(=O)/C=C/c2ccc(N(C)C)cc2)c(O)c1)Cc1ccccc1N(C)C`, the Activity [1] was “Active”, the Activity [2] was 2.1 and the Activity [3] was “Non-Toxic”. The inhibition [4] was 95.3%, the IC50 [5] was 0.69 µM and the Activity [6] was 70.9%. The Activity [7] was “Active”, the IC50 [8] was 0.88 µM and the Activity [9] was “inactive”. The IC50 [10] was 0.13 µM, the Activity [11] was 88.1% and the Activity [12] was “inactive”. The IC50 [13] was 236 µM, the Activity [14] was “Dose-Dependent Effect” and the Activity [15] was 95.1%. The Selectivity Index [16] was 18.4, the Activity [17] was 88.1% and the Activity [18] was “inactive”. The Activity [19] was “Dose-Dependent Effect”, the Ki [20] was 0.5 µM and the IC50 [21] was 1 µM.
